Assay results: ChEMBL document CHEMBL4364341, “Radiosensitization of Head and Neck Squamous Cell Carcinoma (HNSCC) by a Podophyllotoxin” (ACS Med Chem Lett, 2019)
Calls of active or inactive are those of the source. No cut-off for these calls is given here.

Columns and labels:
SCC-25 [1] = assay: Synergistic antiproliferative activity against human SCC25 cells assessed as reduction in colony formation unit followed by irradiation with 5 Gy IR and measured after 10 to 14 days by crystal violet staining based assay; assay type: functional, cell-based
FaDu [2] = assay: Synergistic antiproliferative activity against human FADU cells assessed as combination index at 5 uM preincubated for 1 hr followed by irradiation with 5 Gy IR and measured after 6 days by MTT assay; assay type: functional
Outline: (§1)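 Combination index was calculated by the Chou–Talalay median-effect method from the 6-day MTT viability data of the single-plate compound/X-ray (2.5, 5, 10 Gy) design. CI < 1 denotes synergy, CI = 1 additivity and CI > 1 antagonism.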

FaDu [3] = assay: Synergistic antiproliferative activity against human FADU cells assessed as fractional inhibition at 0.05 uM preincubated for 1 hr followed by irradiation with 2.5 Gy IR and measured after 6 days by MTT assay (reference value: 0.131); assay type: functional
Outline: (§2)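 FaDu or SCC-25 cells were grown in DMEM with 10% FBS at 37 °C and 5% CO2. They were seeded at 1000 cells/well in 96-well plates for 24 h, then dosed with compound (fresh DMSO stock diluted in medium) or vehicle. After 1 h, X-rays were given with a sliding 5 mm lead shield, so one plate held 0, 2.5, 5 and 10 Gy columns. After 6 days, MTT (0.5 mg/mL, 45 min) was added, then DMSO, and A570 was read. Values were normalised to the unirradiated vehicle control. Fractional inhibition = 1 − surviving fraction.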

FaDu [4] = assay: Synergistic antiproliferative activity against human FADU cells assessed as fractional inhibition at 5 uM preincubated for 1 hr followed by irradiation with 5 Gy IR and measured after 6 days by MTT assay (reference value: 0.097); assay type: functional; outline: as §2
FaDu [5] = assay: Synergistic antiproliferative activity against human FADU cells assessed as combination index at 0.5 uM preincubated for 1 hr followed by irradiation with 2.5 Gy IR and measured after 6 days by MTT assay; assay type: functional; outline: as §1
FaDu [6] = assay: Synergistic antiproliferative activity against human FADU cells assessed as combination index at 5 uM preincubated for 1 hr followed by irradiation with 2.5 Gy IR and measured after 6 days by MTT assay; assay type: functional; outline: as §1
FaDu [7] = assay: Synergistic antiproliferative activity against human FADU cells assessed as combination index at 0.05 uM preincubated for 1 hr followed by irradiation with 5 Gy IR and measured after 6 days by MTT assay; assay type: functional; outline: as §1
SCC-25 [8] = assay: Antiproliferative activity against human SCC25 cells assessed as fractional inhibition at 0.005 uM after 6 days in absence of irradiation by MTT assay; assay type: functional; outline: as §2
SCC-25 [9] = assay: Synergistic antiproliferative activity against human SCC25 cells assessed as fractional inhibition at 0.5 uM preincubated for 1 hr followed by irradiation with 10 Gy IR and measured after 6 days by MTT assay (reference value: 0.347); assay type: functional
Outline: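 SCC-25 cells seeded 1000/well in 96-well plates in DMEM/10% FBS and left 24 h. Drug or vehicle added, then after 1 h X-irradiated to 2.5, 5 or 10 Gy on one plate using a shifted lead shield. Plates incubated 6 days, then MTT (0.5 mg/mL, 45 min), DMSO solubilisation, absorbance at 570 nm. Fractional inhibition = 1 − fraction of surviving cells.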

SCC-25 [10] = assay: Synergistic antiproliferative activity against human SCC25 cells assessed as combination index at 0.05 uM preincubated for 1 hr followed by irradiation with 10 Gy IR and measured after 6 days by MTT assay; assay type: functional
Outline: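 SCC-25 cells grown in DMEM with 10% FBS at 37 °C, 5% CO2, seeded 1000 cells/well in 96-well plates and left 24 h. Drug in DMSO, diluted in complete medium, added 1 h before X-irradiation. A movable 5 mm lead shield gave 0, 2.5, 5 or 10 Gy on one plate. After 6 days, MTT readout at 570 nm. Combination index by Chou–Talalay from viability data.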

FaDu [11] = assay: Induction of cell cycle arrest in human FADU cells at 0.5 uM by propidium iodide staining based flow cytometry; assay type: functional
Outline: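 Cell-cycle distribution was measured by propidium iodide staining and flow cytometry. Readings were taken 6 and 24 h after compound alone, 5 Gy IR alone, or the combination, against control.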

FaDu [12] = assay: Synergistic induction of cell cycle arrest in human FADU cells assessed as decrease in CDK1 at 0.5 uM followed by irradiation with 5 Gy IR incubated for 48 hrs by immunoblot analysis; assay type: functional, cell-based
Outline: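 FaDu cells received drug, 5 Gy IR, or both; vehicle-only controls. Lysates collected after 48 h and immunoblotted with primary antibodies to NRF2, cyclin B1, CDK1, Bax and Bcl-2. Membranes stripped and reprobed for beta-actin as loading control.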

[13] = molecular target: T1, Nuclear factor erythroid 2-related factor 2 (Homo sapiens) (UniProt Q16236); assay: Inhibition of Nrf2 in human FADU cells at 0.5 uM incubated for 48 hrs by immunofluorescence analysis; assay type: cell-based
T1 sequence (whole entry): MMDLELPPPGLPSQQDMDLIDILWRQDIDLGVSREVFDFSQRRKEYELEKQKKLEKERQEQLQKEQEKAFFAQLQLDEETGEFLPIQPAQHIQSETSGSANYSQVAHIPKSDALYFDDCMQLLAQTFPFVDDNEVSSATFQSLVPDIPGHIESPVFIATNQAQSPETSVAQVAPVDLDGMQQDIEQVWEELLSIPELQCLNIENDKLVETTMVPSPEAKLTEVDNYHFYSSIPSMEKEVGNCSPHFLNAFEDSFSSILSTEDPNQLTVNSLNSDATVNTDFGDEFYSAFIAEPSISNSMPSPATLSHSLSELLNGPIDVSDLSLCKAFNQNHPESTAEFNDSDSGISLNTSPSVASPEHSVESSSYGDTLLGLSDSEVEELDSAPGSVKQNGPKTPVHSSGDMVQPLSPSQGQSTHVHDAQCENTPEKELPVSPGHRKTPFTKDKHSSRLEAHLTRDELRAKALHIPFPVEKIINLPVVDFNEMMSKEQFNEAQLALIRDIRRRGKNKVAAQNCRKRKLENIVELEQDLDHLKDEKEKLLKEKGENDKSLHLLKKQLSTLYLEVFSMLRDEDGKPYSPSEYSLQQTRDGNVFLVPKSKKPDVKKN
Outline: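 FaDu cells received compound, 5 Gy IR, or both, and Nrf2 was imaged by immunofluorescence 48 h later.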

SCC-25 [14] = assay: Synergistic induction of apoptosis in human SCC25 cells at 0.5 uM followed irradiation with 5Gy IR by annexin V FITC and propidium iodide staining based flow cytometry; assay type: functional, cell-based; details: TDE = time-dependent effect
Outline: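 FaDu or SCC-25 cells, untreated, given 5 Gy IR, drug, or both. Apoptotic cells measured by annexin V flow cytometry 48 h after treatment. Percentage compared with control by t test.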

In the case of `COc1ccc2c(c1)N(CCO)C1=C(C(=O)OC1)C2c1ccccc1` (centres undefined), the inhibition (SCC-25 [1]) is reported as “Dose-dependent effect”, the CI (FaDu [2]) is reported as 0.324 and the “fractional inhibitory concentration index (FICI)” value (FaDu [3]) is reported as 0.383. For the same compound, the “fractional inhibitory concentration index (FICI)” value (FaDu [4]) was 0.633, the CI (FaDu [5]) was 0.377 and the CI (FaDu [6]) was 1.225. The CI (FaDu [7]) was 1.18, the “fractional inhibitory concentration index (FICI)” value (SCC-25 [8]) was 0.009 and the “fractional inhibitory concentration index (FICI)” value (SCC-25 [9]) was 0.713. For the same compound, the CI (SCC-25 [10]) was 1.056, the Activity (FaDu [11]) was “inactive” and the Activity (FaDu [12]) was “Active”. For the same compound, the inhibition [13] was “Active” and the Activity (SCC-25 [14]) was “Tde”.
